Entries after “also recorded” stand apart in the source; their conditions may differ.
Tests used:
NF-κB [1] = assay: NF-κB activation using THP1-Blue NF-κB cells; assay type: cell-based, human; settings: for EC50: read-out: EC50 NF-κB induction in the presence of LPS, with LPS (10 ng/mL), THP1-Blue NF-κB cells, SEAP; for EC50 / NF-κB activity (in words, SAR text to Table 1): 20h; for NF-κB activity (in words, SAR text to Table 1): compound alone, 5 μM; for NF-κB induction in the presence of LPS (in words, Fig. 6): compared to compound 1
Outline: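 THP1-Blue NF-κB cells carry a stably integrated NF-κB-inducible SEAP. They were plated at 10^5 cells/well in RPMI with 10% FBS, penicillin, streptomycin and Normocin, then treated for 20 h with 5 μM test compound (0.5% DMSO final), alone or with LPS at 10 ng/mL. Supernatant SEAP was read colorimetrically at 630 nm. Signals were two-point normalized: baseline (vehicle or LPS) 100%, reference hit 200%.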

IL-8 = IL-8 release in THP-1 cells; assay type: cell-based, human; settings: 5 μM compound; for IL-8 induction with LPS: LPS 1 ng/mL, compared to Veh+LPS; for IL-8 induction, compound alone: without LPS, compared to Veh
Outline: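 THP-1 cells were exposed overnight to 5 μM test compound or vehicle (0.5% DMSO), with or without LPS at 1 ng/mL. Secreted IL-8 in a portion of the supernatant was quantified by ELISA.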

NF-κB [2] = assay: Confirmatory kinetic screening, cell-based NF-κB FRET assay with LPS; design: species or system human; settings: 12h incubation, 21 HTS actives

EC50 (NF-κB [1]) [µM]	SMILES	IL-8 induction with LPS (IL-8)	IL-8 induction, compound alone (IL-8)	NF-κB enhancement activity at 12h in the presence of LPS (NF-κB [2])	NF-κB activity (in words, SAR text to Table 1) (NF-κB [1])	NF-κB induction in the presence of LPS (in words, Fig. 6) (NF-κB [1])
2.3	Cc1ccc(C)c(-c2csc(NC(=O)c3ccc(S(=O)(=O)N4CCCCC4)cc3)n2)c1 [Compound 1, N-(4-(2,5-dimethylphenyl)thiazol-2-yl)-4-(piperidin-1-ylsulfonyl)benzamide]	significantly enhanced	induced IL-8	most potent		
4.5	Cc1ccc(Br)c(-c2csc(NC(=O)c3ccc(S(=O)(=O)N4CCCCC4)cc3)n2)c1 [Compound 12d, N-(4-(2-bromo-5-methylphenyl)thiazol-2-yl)-4-(piperidin-1-ylsulfonyl)benzamide]	significantly enhanced	induced IL-8		active; also recorded: most active	
1.7	CCCC#Cc1sc(NC(=O)c2ccc(S(=O)(=O)N3CCCCC3)cc2)nc1-c1cc(C)ccc1C [Compound 18q, N-(4-(2,5-dimethylphenyl)-5-(pent-1-yn-1-yl)thiazol-2-yl)-4-(piperidin-1-ylsulfonyl)benzamide]	significantly enhanced	induced IL-8		very potent; also recorded: most active	
0.9	CCCC1CCN(S(=O)(=O)c2ccc(C(=O)Nc3nc(-c4cc(C)ccc4C)cs3)cc2)CC1 [Compound 54h, N-(4-(2,5-dimethylphenyl)thiazol-2-yl)-4-((4-propylpiperidin-1-yl)sulfonyl)benzamide]	significantly enhanced	induced IL-8		very potent; also recorded: most active	
	C#CC1CCN(S(=O)(=O)c2ccc(C(=O)Nc3nc(-c4cc(C)ccc4C)cs3)cc2)CC1 [Compound 68d, N-(4-(2,5-dimethylphenyl)thiazol-2-yl)-4-((4-ethynylpiperidin-1-yl)sulfonyl)benzamide]					modestly active
	C#CC1CCN(S(=O)(=O)c2ccc(C(=O)Nc3nc(-c4cc(N=[N+]=[N-])ccc4C)cs3)cc2)CC1 [Compound 69, N-(4-(5-azido-2-methylphenyl)thiazol-2-yl)-4-((4-ethynylpiperidin-1-yl)sulfonyl)benzamide]					perfect overlapping dose-response curve
